In the library only some 11% were active in any assay of this set; here they are far more common.
S1P1 ag-PAM – S1P1 (human) agonism or agonism potentiation; actives 0.57% (n = 56,000); S1P1 CRE-bla cells, forskolin, beta-lactamase FRET, potentiator mode; S1P1 agonist co-added at EC20, 2 nM; 100% = saturating reference agonist, 0% = basal; activation, % at 9.5 µM; AID 449;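 active = activation above a cutoff set at the mean activation of all tested compounds plus 3 SD, cut at about 54% in these data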;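 also: forskolin at 4 µM as EC80 and the EC20 agonist is SEW2871; 100% = SEW2871 at its EC100 plus forskolin at EC80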
S1P3 ag – S1P3 (human) receptor agonism | Q99500 | S1P3 NFAT-BLA reporter cells, FRET ratio; relative to 1 µM S1P, basal subtracted | activation, % at 4.5 µM | actives 0.1% (n = 60,000) | AID 373;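 active = activation above the screen-wide mean plus 3 SD, cut at about 4.5% in these data, passing the limit was not always enough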
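Measure – % activation relative to 1 µM S1P (100%), per plate · System – stable CHO line with human S1P3, Gα16, NFAT-BLA reporter · Timing – cells plated overnight, compound 4 h 37 °C, substrate 2 h RT · Technique – fluorescent BLA substrate, ex 405 nm, em 460/535 nm ratio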
M1 antag – M1 muscarinic receptor (rat) antagonism; P08482; CHO-M1 cells, Fluo-4 calcium, ACh EC80 antagonist mode; active compounds read low; B-score at 10 µM; actives 3.4% (n = 64,000); AID 628;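 active = calcium fluorescence response, raw or row-and-column corrected B-score, differing from the plate sample mean either way at a set confidence level, mostly lower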
Target sequence (P08482 whole entry, looked up): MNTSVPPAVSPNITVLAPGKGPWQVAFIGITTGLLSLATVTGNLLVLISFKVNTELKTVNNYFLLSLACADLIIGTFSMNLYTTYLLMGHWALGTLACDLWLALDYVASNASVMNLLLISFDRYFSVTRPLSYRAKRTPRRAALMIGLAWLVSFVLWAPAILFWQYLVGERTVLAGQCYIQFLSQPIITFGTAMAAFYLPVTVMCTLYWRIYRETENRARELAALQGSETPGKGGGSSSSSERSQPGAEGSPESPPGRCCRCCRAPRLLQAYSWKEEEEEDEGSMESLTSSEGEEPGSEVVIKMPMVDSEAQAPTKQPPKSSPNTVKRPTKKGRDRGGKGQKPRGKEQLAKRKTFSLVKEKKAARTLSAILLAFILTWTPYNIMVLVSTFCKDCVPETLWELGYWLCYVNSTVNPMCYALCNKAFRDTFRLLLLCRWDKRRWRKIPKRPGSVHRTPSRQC
M1 agonist – agonists of M1 muscarinic receptor; CHO-M1 cells, Fluo-4 calcium fluorescence, agonist mode; active compounds read high; actives 3% (n = 64,000); B-score at 10 µM;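 active = fluorescence rise, raw or as B-score row- and column-corrected plate score, outside the 99.7% band of its plate's samples, either direction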
D1 mod – D1 dopamine receptor (human) allosteric modulation. B-score at 10 µM. actives 5.9% (n = 58,000). HEK293 D1, CRE-luciferase, dopamine EC30 potentiation; actives deviate in either direction. P21728;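 active = luminescence count or its row- and column-corrected plate score outside the 99.7% band of the plate's sample wells, on either side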
D1 mod confirm – confirmation of human D1 dopamine receptor allosteric modulators; luminescence at 10 µM; actives 88% (n = 2,200); shares compounds with D1 mod; HEK293 D1 CRE-luciferase, dopamine EC30 potentiation; active compounds read high;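 active = luminescence in either of two replicates above the same-plate mean plus 3 SD of the low-dose dopamine control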
D1 ag no DA – secondary test of D1 modulators: activity without dopamine; shares compounds with D1 mod; HEK293 D1 CRE-luciferase, luminescence, no dopamine; active compounds read high; luminescence at 10 µM; actives 0.8% (n = 1,900); AID 646; in the data active = luminescence above about 3900
Isoprot counter – isoproterenol response counter-screen activity for D1 modulators; shares compounds with D1 mod; HEK293 D1 CRE-luciferase, isoproterenol EC30 counter-screen; active compounds read high; luminescence at 10 µM; actives 63% (n = 2,200);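 active = luminescence in either replicate above plate mean of wells with a partly effective reference agonist dose plus 3 SD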;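 also: isoproterenol raises cAMP through native beta-adrenoceptor Gs so signal bypasses D1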
* hit, by the source's call; . = not tested or not shown.

SMILES	S1P1 ag-PAM	S1P3 ag	M1 antag	M1 agonist	D1 mod	D1 mod confirm	D1 ag no DA	Isoprot counter
O=C(CN1CCOCC1)Nc1ccc(Oc2ccc(NC(=O)CN3CCOCC3)cc2)cc1	-11	-1	-0.24	0.86	-0.81	.	.	.
COc1cc(C(=O)Nc2ccc(-c3nc4cc(C)ccc4o3)c(O)c2)cc(OC)c1OC	-20	-1	-0.0059	1	3.1*	5096	.	2580
O=C(O)c1c(-c2ccccc2)c2oc3ccccc3c2[nH]c1=O	-73	-1	0.14	0.15	-1.4	.	.	.
CCC(Sc1nc2n[nH]c(C)c2c(=N)n1-c1cc(Cl)ccc1C)C(=O)N1CCOCC1 (centres undefined)	-44	-1	0.26	-0.028	6.4*	12280*	1844	6516*
COc1cc(CN(C(=O)c2ccco2)c2ccc(C)cc2)ccc1O	.	-1	-0.69	-0.47	9.5*	13744*	1484	4300*
FC(F)Sc1nnc(-c2cccs2)n1-c1ccccc1	.	0	0.096	-0.11	6.9*	13848*	1504	3332*
CCN(CC(=O)NC(=O)NCc1ccco1)Cc1nc2ccccc2c(=O)[nH]1	-6	0	0.067	0.013	0.3	.	.	.
CCC(C(=O)Nc1cc(C)nn1-c1nc(C)cc(C)n1)c1ccccc1 (centres undefined)	-47	0	0.28	1.2	9.9*	12296*	.	4664*
Cc1ccc2c(C)nc(NC3=NCN(Cc4ccccc4)CN3)nc2c1	-6	1	-1.3	-0.18	-1.1	.	.	.
COc1cccc(-n2c(SCC(=O)N3CCCC3)nc3c([nH]c4ccccc43)c2=O)c1	-9	-1	-0.24	0.68	0.54	.	.	.
CCc1nc2ccccc2n1Cc1ccc(OC)c(OC)c1	.	.	-0.2	0.45	6.2*	18880*	1604	5464*
O=c1[nH]nc(Sc2ncnc3sccc23)n1CCc1ccccc1	57	-1	0.31	0.35	-1.7	.	.	.
COc1ccc(-c2nc(C(N)=O)c3[nH]c(=O)n(-c4cccc(C)c4)c3n2)c(OC)c1	-58	1	-0.76	-0.63	7.7*	10376*	1548	4292*
OCCNc1nc(N2CCN(Cc3ccccc3)CC2)nc2ccccc12	-16	0	-0.45	0.12	-1.1	.	.	.
COc1ccc(NC(C)=O)cc1NC(=O)CSc1nnc(-c2ccc(F)cc2)n1N	-3	-1	0.5	0.2	0.71	.	.	.
O=C(c1cccc(F)c1)N1CCN(Cc2ccco2)CC1	-9	-1	-0.45	-1.1	3.9*	8236	1664	2524
CCOc1ccc(-c2[nH]nc3c2C(c2ccc4c(c2)OCO4)C(C#N)=C(N)O3)cc1OC (centres undefined)	2	0	0.023	-0.41	2.4*	10328*	10840*	4324*
Cc1cc(-c2cc(N)n(-c3ccccc3)n2)c(C)n1C1CCCC1	8	-1	-0.44	-0.18	-2.7	.	.	.
C=C(C)c1cccc(C(C)(C)NC(=O)Nn2cnnc2)c1	16	1	1.3	0.58	6*	6208	1644	2416
O=c1o[nH]c(-c2ccccc2)c1C1=NCCCCC1	-17	0	-0.083	-0.31	9*	6360	1616	2536
CC(C)COc1cc(=O)[nH]c(SCC(C)C)n1	-31	0	1.2	-0.82	18*	26448*	1948	6352*
Nc1ncnc2oc(-c3ccco3)c(-c3ccco3)c12	32	-1	0.067	-0.88	10*	19128*	24288*	3744*
CCOC(=O)c1c(NC(=O)Cc2cccs2)sc(C)c1C	-62	0	0.11	-0.041	13*	15008*	1728	4084*
CC(=O)c1cc(C#N)c(SCC(=O)OC(C)(C)C)nc1C	-4	-1	0.0098	-0.72	3.4*	10808*	1660	4640
CCOC(=O)c1[nH]c(C)c(C(=O)Nc2ccc3c(c2)OCCO3)c1C	4	0	-0.51	0.012	.	.	.	.
SMILES	S1P1 ag-PAM	S1P3 ag	M1 antag	M1 agonist	D1 mod	D1 mod confirm	D1 ag no DA	Isoprot counter
c1coc(-c2nc3ccccc3nc2-c2ccco2)c1	.	.	0.13	0.27	6.7*	14092*	.	4012*
COC(=O)C1=[N+]([O-])OC(C(=O)OC)C1c1c[nH]c2ccccc12 (centres undefined)	2	-1	-0.013	-0.66	4.2*	5864	1700	2284
O=C(CCN1c2ccccc2Sc2ccccc21)OCC(=O)N1CCN(C(=O)c2ccco2)CC1	8	-1	-0.37	1.6	0.12	.	.	.
CCNc1nc(NC(C)C)nc(N(C#N)Cc2ccccc2)n1	-12	0	0.21	0.85	8.9*	22672*	1600	5772*
CC1CCN(c2nc3c(c(=O)[nH]c(=O)n3C)n2Cc2ccccc2Cl)CC1	-25	2	-0.83	1.3	6.2*	14268*	1744	4680*
O=C(Nc1ccccc1C(=O)NCc1ccco1)c1ccccc1	-29	0	-0.65	0.93	5.3*	10828*	.	2924*
COc1ccc(CCNC(=O)c2ccncc2)cc1OC	-10	-2	-0.031	-0.31	0.076	.	.	.
COc1ccc(N(C(=O)c2ccco2)S(=O)(=O)c2cccs2)cc1	.	-1	-0.28	-0.032	7.5*	14396*	1668	4772*
NC1=NC(c2ccc(F)cc2)n2c(nc3ccccc32)N1 (centres undefined)	-3	0	0.97	0.84	-0.44	.	.	.
c1coc(-c2nc3nc4ccccc4nc3n2CC2CCCO2)c1 (centres undefined)	.	.	.	.	4.8*	10012*	1816	3456*
CCOC(=O)c1[nH]c(C)c(C(=O)NC2CCN(C(=O)OCC)CC2)c1C	-21	0	-0.19	0.033	2.1*	5396	1508	3156
Cc1ccnc(SCCn2c(N3CCN(C)CC3)nc3c2c(=O)[nH]c(=O)n3C)n1	-7	-2	1.3	0.69	0.89	.	.	.
CCOC(=O)C1CCCN(C(=O)CSc2nccn2C)C1 (centres undefined)	-9	0	-0.26	-0.043	.	.	.	.
Fc1cccc(Nc2cc(-n3cccn3)ncn2)c1	10	-1	-0.74	-0.04	8.5*	8308*	1684	3628*
c1ccc(Oc2ccc(-n3cnnn3)cc2)cc1	-3	-1	-0.31	1.3	-0.47	.	.	.
O=[n+]1c2c(n([O-])c3cc(F)ccc31)CCCC2	-5	0	-0.24	-0.34	0.051	.	.	.
Cc1ccc(CCNC(=O)Cn2cccc2)cc1	2	-2	-0.37	0.15	-0.76	.	.	.
CSc1ccccc1-n1nnnc1SCc1ccccc1	30	-1	0.35	0.05	3.8*	7588*	.	2572
CSc1nncc(-c2ccc(F)c(F)c2)n1	-12	-1	0.56	0.22	4.4*	11748*	1704	3068
